# Experimental data from the array DNA melting data of Ke et al. (doi:10.1101/2024.01.08.574731).
# Tests used:
# [1] = melting temperature; fluorescence melt of hairpins on a sequencing array, two-state fit, raised by 9.35 °C to match UV melts; details: sodium 0.088 M
# In short: (§1)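 Hairpins were imaged by Cy3 fluorescence on a sequenced MiSeq flow cell with annealed Cy3 and quencher oligos, in 50 mM Na-HEPES pH 8.0, 25 mM NaCl, in 2.5 °C steps up to 60 °C. Bootstrapped two-state fits of normalised signals gave melting temperature and folding enthalpy. Four replicates were combined by inverse variance, and fitted temperatures were raised by 9.35 °C to match UV melts.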
# [2] = folding enthalpy; higher = less favourable; fluorescence melt of hairpins on a sequencing array, two-state fit; details: sodium 0.088 M
# In short: as §1
Sequence,Tm [1] [°C],folding enthalpy [2] [kJ/mol]
GGTTGGCGAAAGCCCACC (((.(((....))).))),51.4,-108
GGTTGGGAAACCAACC ((((((....)))))),60.4,-179
GGTTGGGCGAAAGCCACC (((..(((....)))))),39.8,-53.2
GGTTGGGGAAACCCAGTC (..((((....))))..),30.4,-36.5
GGTTGGGGAAACCTAACC ((((.((....)).)))),48,-135
GGTTGGGGAAACCTGACC (((..((....))..))),44.1,-94
GGTTGTCGAAAGACACC (((.(((....)))))),53.1,-108
GGTTGTGGAAACACGACC (((.(((....))).))),54.5,-181
GGTTGTGGAAACACGATC (.(.(((....))).).),34,-91.4
GGTTGTGGAAACATAACC ((((.((....)).)))),45.9,-155
GGTTGTGGAAACGCAACC (((((.(....).))))),54,-170
GGTTTACGAAAGTAACC (((.(((....)))))),44.2,-86.1
GGTTTAGAAATAAACC ((((((....)))))),45.3,-122
GGTTTAGGAAACTAAATC (.(((((....))))).),35.5,-93
GGTTTAGGAAACTAAGCC ((.((((....)))).)),39.8,-115
GGTTTCCGAAAGGAACC (((.(((....)))))),51.8,-82.7
GGTTTCCGAAAGGACACC (((.(((....))).))),49,-163
GGTTTCGAAAGAAAACC ((((((....))).))),46.4,-108
GGTTTCGAAAGAAGGACC ((((((....)))..))),29.1,-64.7
GGTTTCGGAAACGAAATC (.(((((....))))).),48,-105
GGTTTCGGAAACGAAGTC (..((((....))))..),26.4,-43.2
GGTTTGCCGAAAGGCACC (((..(((....)))))),30.7,-33.7
GGTTTGGGAAACCAAATC (.(((((....))))).),44.5,-130

Sequence,Tm [1] [°C],folding enthalpy [2] [kJ/mol]
GGTTTGGGAAACCAAGTC (..((((....))))..),28.1,-64.5
GGTTTGGGAAACCAGATC (.(.(((....))).).),30,-43.1
GGTTTGGGAAACCGAATC (.((.((....)).)).),35.3,-84.4
GGTTTGGGAAACTGAACC ((((..(....)..)))),35.1,-122
GGTTTTACGAAAGTAACC (((..(((....)))))),31.7,-49.2
GGTTTTGGAAACAAGACC (((.(((....))).))),42.8,-132
GTAAAACGAAAGTTGTAC (((.(((....))).))),35.3,-85.5
GTAAACACGAAAGTGTAC (((..(((....)))))),31.2,-48.7
GTAAACCGAAAGGTATAC (((.(((....))).))),40.5,-105
GTAAACCGAAAGGTGTAC (((.(((....))).))),46.2,-97.7
GTAAACGGAAACGCTTAC ((((.((....)).)))),37.1,-124
GTAAACGGAAACGTCTAC (((.(((....))).))),29,-88.6
GTAAACGGAAACGTTCAC ((.((((....)))).)),32.4,-98.7
GTAAAGCGAAAGCTTAC (((.(((....)))))),42.6,-53.6
GTAAAGGAAACTTTAC ((((((....)))))),40.6,-136
GTAAAGGGAAACCTTTAC (((((((....))))))),51.3,-172
GTAACAGAAATGTTAC ((((((....)))))),45.7,-137
GTAACAGGAAACTGTTAC (((((((....))))))),55.4,-182
GTAACCCGAAAGGGGTAC (((.(((....))).))),57.6,-129
GTAACCGAAAGGTAATAC ((((((....)))..))),23.8,-49.8
GTAACCGAAAGGTACTAC ((((((....)))..))),40.8,-70.8
GTAACCGAAAGGTATAC ((((((....))).))),35.2,-62.6
GTAACCGAAAGGTGTTAC ((((((....)))..))),35,-52.6

Sequence,Tm [1] [°C],folding enthalpy [2] [kJ/mol]
GTAACCGGAAACGATTAC ((((.((....)).)))),36.4,-106
GTAACGCGAAAGCGTAC (((.(((....)))))),49,-44.2
GTAACGGCGAAAGCCTAC (((..(((....)))))),20.7,-37.9
GTAACTCGAAAGAGCTAC (((.(((....))).))),41.9,-122
GTAACTGGAAACAGTCAC ((.((((....)))).)),34.8,-71.2
GTAAGAGGAAACCCTTAC (((((.(....).))))),31.4,-82.1
GTAAGCGAAAGCTCGTAC ((((((....)))..))),24.2,-33.9
GTAAGCGAAAGCTCTAC ((((((....))).))),32.2,-49.9
GTAAGCGAAAGCTGTTAC ((((((....)))..))),32.6,-41.5
GTAAGCGAAAGCTTAC ((((((....)))))),67.2,-117
GTAAGCGAAAGCTTATAC ((((((....)))..))),39.1,-51.2
GTAAGGAAACTTAC (((((....))))),37.9,-59.9
GTAAGGGGAAACCCTTAC (((((((....))))))),54.8,-177
GTAAGTGGAAACACCTAC (((.(((....))).))),29.2,-70.3
GTAATACGAAAGTAGTAC (((.(((....))).))),42.5,-144
GTAATAGAAATATTAC ((((((....)))))),32,-69.7
GTAATAGGAAACTATTAC (((((((....))))))),45.5,-156
GTAATCCGAAAGGATAC (((.(((....)))))),39.8,-60.9
GTAATCGAAAGATGGTAC ((((((....)))..))),25,-53.6
GTAATCGAAAGATTTAC ((((((....))).))),33.3,-61.4
GTAATGGGAAACCATTAC (((((((....))))))),53.4,-190
GTAATTGGAAACAATTGC (.(((((....))))).),39.2,-111
